Laboratory results as given in ChEMBL document CHEMBL4422637, “Identification of dual role of piperazine-linked phenyl cyclopropyl methanone as positive allosteric modulator of 5-HT2C and negative allosteric modulator of 5-HT2B receptors” (Eur J Med Chem, 2019).
Active and inactive are the calls of the source. The calls are words filed in the database; no cut-off is given here.

Columns and labels:
[1] = target: T1, 5-hydroxytryptamine receptor 2C (Homo sapiens) (UniProt P28335); assay: Positive allosteric modulation of 5HT2C receptor (unknown origin) expressed in HEK293 cells co-expressing NFAT-RE assessed as increase in serotonin-induced reponse at 10 uM after 6 to 12 hrs by Bright-Glo luciferase reporter gene assay relative to serotonin; assay type: cell-based
T1 sequence (whole entry): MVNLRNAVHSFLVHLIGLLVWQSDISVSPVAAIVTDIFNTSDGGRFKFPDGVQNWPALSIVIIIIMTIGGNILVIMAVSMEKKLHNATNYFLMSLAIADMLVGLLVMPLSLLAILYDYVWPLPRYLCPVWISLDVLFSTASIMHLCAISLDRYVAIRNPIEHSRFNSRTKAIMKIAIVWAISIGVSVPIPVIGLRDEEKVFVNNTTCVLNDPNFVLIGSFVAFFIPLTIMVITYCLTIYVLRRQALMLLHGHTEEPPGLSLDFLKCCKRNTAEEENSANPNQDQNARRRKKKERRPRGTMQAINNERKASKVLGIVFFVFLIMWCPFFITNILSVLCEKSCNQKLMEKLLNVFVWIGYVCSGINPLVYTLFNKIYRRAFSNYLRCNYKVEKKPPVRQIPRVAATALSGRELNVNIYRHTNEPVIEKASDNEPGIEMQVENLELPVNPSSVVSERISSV
In short: (§1)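 Transiently co-transfected HEK293T cells expressing 5-HT2A, 5-HT2B or 5-HT2C with NFAT-RE luciferase, 50,000 cells/well. Test compound added first at 10 µM, 1 µM or 100 nM, in triplicate. A 5-HT concentration-response (10 µM to 0.01 nM) followed, then 6-12 h incubation. Bright-Glo luminescence was fitted by non-linear regression, with Emax normalized to 5-HT alone (100%). n=3-4.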

[2] = target: T1, 5-hydroxytryptamine receptor 2C (Homo sapiens); assay: Agonist activity at 5HT2C receptor (unknown origin) expressed in HEK293 cells co-expressing NFAT-RE at 10 uM after 6 to 12 hrs by Bright-Glo luciferase reporter gene assay; assay type: cell-based
In short: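 Primary screen at 5-HT2C in transiently co-transfected HEK293T (receptor plus NFAT-RE luciferase plasmids, 50,000 cells/well). Compounds tested in triplicate at a final 10 µM in HEPES-buffered HBSS pH 7.4 and incubated 6-12 h. Luminescence read within 5 min of Bright-Glo (1 mg/ml final). Signal normalized to the 5-HT maximal response.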

Rattus norvegicus = assay: Induction of anorexia in Sprague-Dawley rat assessed as suppression of food intake at 2 pmol, icv measured after 3 to 6 hrs; assay type: functional, organism-based
In short: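 Adult SD rats (150-200 g) on a 12 h light/dark cycle at 22 °C, cannulated in the right ventricle. Rats were fasted 4 h with free access to water, then dosed i.c.v. with 2 pmol/rat (2 µL) in aCSF vehicle; lorcaserin 2 pmol/rat served as positive control. Weighed pellets were given 10 min later, and remaining food plus spillage was weighed at 3, 6 and 24 h; n=4.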

[3] = target: T2, 5-hydroxytryptamine receptor 2B (Homo sapiens, UniProt P41595); assay: Positive allosteric modulation of 5HT2B receptor (unknown origin) expressed in HEK293 cells co-expressing NFAT-RE assessed as increase in serotonin-induced reponse at 10 uM after 6 to 12 hrs by Bright-Glo luciferase reporter gene assay; assay type: cell-based; details: hek293, 10 µM; in short: as §1
5HT2B receptor = 5HT2B receptor (Homo sapiens, UniProt P41595); assay: Positive allosteric modulation of 5HT2B receptor (unknown origin) expressed in HEK293 cells co-expressing NFAT-RE assessed as increase in serotonin-induced reponse at 1 uM after 6 to 12 hrs by Bright-Glo luciferase reporter gene assay relative to serotonin; assay type: cell-based; details: HEK293 cells expressing 5HT2B receptor and NFAT-RE reporter; in short: as §1
[4] = target: T3, 5-hydroxytryptamine receptor 2A (Homo sapiens, UniProt P28223); assay: Positive allosteric modulation of 5HT2A receptor (unknown origin) expressed in HEK293 cells co-expressing NFAT-RE assessed as increase in serotonin-induced reponse after 6 to 12 hrs by Bright-Glo luciferase reporter gene assay; assay type: cell-based; in short: as §1
[5] = target: T3, 5-hydroxytryptamine receptor 2A; assay: Agonist activity at 5HT2A receptor (unknown origin) expressed in HEK293 cells co-expressing NFAT-RE after 6 to 12 hrs by Bright-Glo luciferase reporter gene assay; assay type: cell-based
In short: (§2)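 HEK293T cells transiently co-transfected (PEI) with 0.1 µg/well receptor plasmid (5-HT2A, 5-HT2B or 5-HT2C) plus 0.1 µg/well NFAT-RE luciferase reporter, plated 50,000 cells/well 24 h before treatment. Compounds tested in triplicate from 10 µM down to 0.01 nM in HBSS/20 mM HEPES pH 7.4, incubated 6-12 h. Luminescence read within 5 min of Bright-Glo (1 mg/ml final). RLU fitted by non-linear regression; 5-HT Emax set to 100%.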

[6] = target: T4, 5-hydroxytryptamine receptor 2C (Homo sapiens, UniProt P28335); assay: Positive allosteric modulation of 5HT2C receptor (unknown origin) expressed in HEK293 cells co-expressing NFAT-RE assessed as increase in serotonin-induced reponse after 6 to 12 hrs by Bright-Glo luciferase reporter gene assay; assay type: cell-based; in short: as §1
T4 sequence (P28335 whole entry): T1 sequence (whole entry)

5HT2A receptor = 5HT2A receptor (Homo sapiens, UniProt P28223); assay: Positive allosteric modulation of 5HT2A receptor (unknown origin) expressed in HEK293 cells co-expressing NFAT-RE assessed as increase in serotonin-induced reponse at 1 uM after 6 to 12 hrs by Bright-Glo luciferase reporter gene assay relative to serotonin; assay type: cell-based; details: HEK293 cells expressing 5HT2A receptor and NFAT-RE reporter; in short: as §1
[7] = target: T2, 5-hydroxytryptamine receptor 2B; assay: Agonist activity at 5HT2B receptor (unknown origin) expressed in HEK293 cells co-expressing NFAT-RE after 6 to 12 hrs by Bright-Glo luciferase reporter gene assay; assay type: cell-based; in short: as §2
[8] = target: T1, 5-hydroxytryptamine receptor 2C (Homo sapiens); assay: Positive allosteric modulation of 5HT2C receptor (unknown origin) expressed in HEK293 cells co-expressing NFAT-RE assessed as increase in serotonin-induced reponse at 1 uM after 6 to 12 hrs by Bright-Glo luciferase reporter gene assay relative to serotonin; assay type: cell-based; in short: as §1
[9] = target: T2, 5-hydroxytryptamine receptor 2B; assay: Positive allosteric modulation of 5HT2B receptor (unknown origin) expressed in HEK293 cells co-expressing NFAT-RE assessed as increase in serotonin-induced reponse after 6 to 12 hrs by Bright-Glo luciferase reporter gene assay; assay type: cell-based; in short: as §1
[10] = target: T1, 5-hydroxytryptamine receptor 2C (Homo sapiens); assay: Agonist activity at 5HT2C receptor (unknown origin) expressed in HEK293 cells co-expressing NFAT-RE after 6 to 12 hrs by Bright-Glo luciferase reporter gene assay; assay type: cell-based; in short: as §2

T3 sequence (P28223 whole entry): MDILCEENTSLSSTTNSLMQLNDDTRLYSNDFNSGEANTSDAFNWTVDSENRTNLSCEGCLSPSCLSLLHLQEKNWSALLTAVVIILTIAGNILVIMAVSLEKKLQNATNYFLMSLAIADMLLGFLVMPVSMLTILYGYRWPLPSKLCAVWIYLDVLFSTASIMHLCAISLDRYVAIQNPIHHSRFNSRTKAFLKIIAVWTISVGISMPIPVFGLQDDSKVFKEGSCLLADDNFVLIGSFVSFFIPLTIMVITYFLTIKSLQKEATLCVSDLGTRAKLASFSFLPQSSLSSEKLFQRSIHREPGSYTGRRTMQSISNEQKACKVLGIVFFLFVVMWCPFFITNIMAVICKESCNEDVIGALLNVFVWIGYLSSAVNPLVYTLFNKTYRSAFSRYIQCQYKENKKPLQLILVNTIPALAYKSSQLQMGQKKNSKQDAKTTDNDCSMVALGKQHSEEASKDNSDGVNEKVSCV
T2 sequence (P41595 whole entry): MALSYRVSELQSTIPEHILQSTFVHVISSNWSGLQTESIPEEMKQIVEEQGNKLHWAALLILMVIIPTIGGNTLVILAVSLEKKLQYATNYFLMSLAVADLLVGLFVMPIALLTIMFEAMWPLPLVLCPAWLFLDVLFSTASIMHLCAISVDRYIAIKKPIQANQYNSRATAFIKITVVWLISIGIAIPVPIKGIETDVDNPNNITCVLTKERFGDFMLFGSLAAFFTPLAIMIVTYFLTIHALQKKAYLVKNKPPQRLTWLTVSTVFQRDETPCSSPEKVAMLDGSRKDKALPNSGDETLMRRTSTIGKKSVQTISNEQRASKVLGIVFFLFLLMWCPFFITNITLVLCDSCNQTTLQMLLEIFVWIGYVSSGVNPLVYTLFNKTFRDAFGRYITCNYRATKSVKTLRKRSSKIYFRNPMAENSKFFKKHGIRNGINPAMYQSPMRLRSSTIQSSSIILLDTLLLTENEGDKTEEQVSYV
Sequence of 5HT2A receptor (P28223 whole entry): as the sequence (P28223 whole entry) above
Sequence of 5HT2B receptor (P41595 whole entry): as the sequence (P41595 whole entry) above

| SMILES | Activity [1] | Activity [2] | other results |
| --- | --- | --- | --- |
| O=C(c1ccc(NCCCn2ccnc2)cc1)C1CC1 | inactive |  |  |
| Nc1ncnc2c1ncn2-c1ccc(C(=O)C2CC2)cc1 | inactive | inactive |  |
| Nc1cccc2ncn(-c3ccc(C(=O)C4CC4)cc3)c12 | inactive | inactive |  |
| C=CCN1CCN(c2ccc(C(=O)C3CC3)cc2)CC1 | inactive | inactive |  |
| OC(c1ccc(-n2cnc3c(NCc4ccccc4)ncnc32)cc1)C1CC1 (stereo unspecified) | inactive | inactive |  |
| Cc1cccc2sc(Nc3ccc(C(=O)C4CC4)cc3)nc12 | inactive | inactive |  |
| O=S(=O)(NCc1cn(C(c2ccc(OCc3ccccc3)cc2)C2CC2)nn1)c1ccc(F)cc1 (stereo unspecified) |  | inactive |  |
| O=C(c1ccc(-n2cnc3c(NCc4ccccc4)ncnc32)cc1)C1CC1 | inactive | inactive |  |
| Cc1nc2ccccc2n1-c1ccc(C(=O)C2CC2)cc1 | inactive | inactive |  |
| CCOc1ccc2nc(Nc3ccc(C(=O)C4CC4)cc3)sc2c1 | inactive | inactive |  |
| O=C(c1ccc(-n2nnc3ccccc32)cc1)C1CC1 | inactive | inactive |  |
| O=C(c1ccc(Nc2nc3ccccc3[nH]2)cc1)C1CC1 | inactive | inactive |  |
| COc1cc(C(=O)OCc2cn(C(c3ccc(OCc4ccccc4)cc3)C3CC3)nn2)cc(OC)c1OC (stereo unspecified) |  | inactive |  |
| O=[N+]([O-])c1cn(-c2ccc(C(O)C3CC3)cc2)cn1 (stereo unspecified) | inactive | inactive |  |
| C[C@H]1CNCCc2ccc(Cl)cc21 |  |  | Activity (Rattus norvegicus): Active |
| O=C(c1ccc(Nc2nc3ccccc3s2)cc1)C1CC1 | inactive | inactive |  |
| O=C(c1ccc(-n2cnc3ccccc32)cc1)C1CC1 | inactive | inactive |  |

| SMILES | Activity [1] | Activity [2] | other results |
| --- | --- | --- | --- |
| O=C(c1ccc(-n2cnc([N+](=O)[O-])c2)cc1)C1CC1 | Active | inactive | Activity [3]: Active; Emax at 1 µM (5HT2B receptor): 123%; EC50 [4]: 45.7 nM; Activity [5]: Not Active; EC50 [6]: 4.17 nM; Emax at 1 µM (5HT2A receptor): 100%; Activity [7]: Not Active; Emax [8]: 140%; EC50 [9]: 1.26 nM; Activity [10]: inactive |
| O=C(c1ccc(NCCN2CCN(c3ccc(C(=O)C4CC4)cc3)CC2)cc1)C1CC1 |  | inactive |  |
| OC(c1ccc(-n2ccnc2)cc1)C1CC1 (stereo unspecified) | inactive | inactive |  |
| c1ccc(COc2ccc(C(C3CC3)n3cc(-c4ccccc4)nn3)cc2)cc1 (stereo unspecified) |  | inactive |  |
| Nc1ncnc2c1ncn2-c1ccc(C(O)C2CC2)cc1 (stereo unspecified) | inactive | inactive |  |
| OCc1cn(C(c2ccc(OCc3ccccc3)cc2)C2CC2)nn1 (stereo unspecified) |  | inactive |  |
| O=C(c1ccc(Nc2nc3ccc(F)cc3s2)cc1)C1CC1 | inactive | inactive |  |
| OC(c1ccc(-n2cnc3ccccc32)cc1)C1CC1 (stereo unspecified) | inactive | inactive |  |
| OCCCCc1cn(C(c2ccc(OCc3ccccc3)cc2)C2CC2)nn1 (stereo unspecified) |  | inactive |  |
| O=C(c1ccc(N2CCN(Cc3ccc4c(c3)OCO4)CC2)cc1)C1CC1 | inactive | inactive |  |
| CC1(C)O[C@@H]2O[C@H]([C@H]3COC(C)(C)O3)[C@@H](OCc3cn(C(c4ccc(OCc5ccccc5)cc4)C4CC4)nn3)[C@H]2O1 (stereo partly specified) |  | inactive |  |
| O=C(c1ccc(OCc2ccccc2)cc1)C1CC1 |  | inactive |  |
| Cc1ccc(S(=O)(=O)NCc2cn(C(c3ccc(OCc4ccccc4)cc3)C3CC3)nn2)cc1 (stereo unspecified) |  | inactive |  |
| Cc1nc2ccccc2n1-c1ccc(C(O)C2CC2)cc1 (stereo unspecified) | inactive | inactive |  |
| CCCCCc1cn(C(c2ccc(OCc3ccccc3)cc2)C2CC2)nn1 (stereo unspecified) |  | inactive |  |
| O=C(c1ccc(N2CCN(C(c3ccccc3)c3ccccc3)CC2)cc1)C1CC1 | inactive | inactive |  |
| O=C(c1ccc(-n2ccnc2)cc1)C1CC1 | Active | inactive | Activity [3]: Active; Emax at 1 µM (5HT2B receptor): 119%; EC50 [4]: 50.1 nM; Activity [5]: Not Active; EC50 [6]: 4.27 nM; Emax at 1 µM (5HT2A receptor): 96%; Activity [7]: Not Active; Emax [8]: 143%; EC50 [9]: 1.26 nM; Activity [10]: inactive |
